# Assay results from different studies.
# Each line is one published result; the experiments were not run side by side.
# Target: Tyrosine-protein kinase Blk (BLK, Homo sapiens, UniProt P51451)
Structure (SMILES),effect on,technique,tested at,remaining binding [%]
Cc1nc(C2CCN(C(=O)c3ccc(OC(F)(F)F)cc3N)CC2)c2ncc(N3CCN(C)CC3)cc2n1,cell-free assay,competition with immobilised ligand,1 µM,97
c1cnn2ncc(-c3ccnc(N4CCC45COC5)n3)c2c1,binding,,1 µM,100
COc1ccc2c(O[C@@H]3C[C@H]4C(=O)N[C@]5(C(=O)O)CC5/C=C\CCCCC[C@H](NC(=O)OC5CCCC5)C(=O)N4C3)cc(-c3csc(NC(=O)C(C)C)n3)nc2c1C (stereo partly shown),cell-free assay,competition with immobilised ligand,1 µM,97
CN(CCCC(F)(F)F)c1nccc(-c2cnn3ncccc23)n1,binding,,1 µM,91
C[C@@H](c1ccc(-n2cnc3c(N)ncnc32)cc1)N1CCc2nn(C)c(Cc3ccccc3)c2C1=O,binding,competition with immobilised ligand,0.1 µM,89
O=C(Nc1c[nH]nc1C(=O)NC1CCNCC1)c1cc(F)cc(F)c1,binding,competition with immobilised ligand,1 µM,83
CN(C)c1ncc(F)c(-c2cnn3ncccc23)n1,binding,,1 µM,90
Nc1cnc(N2CCc3cc(S(=O)(=O)Nc4c(F)cc(Cl)cc4F)cc(N4CCCC4=O)c32)nc1,cell-free assay,competition with immobilised ligand,1 µM,100
C[C@H]1CCN(c2nccc(-c3cnn4ncccc34)n2)C1,binding,,1 µM,100
COc1cc(-c2cn(C3CCc4ccccc4N(CC(F)(F)F)C3=O)nn2)ccc1-n1ccc(C)n1 (stereo not shown),cell-free assay,competition with immobilised ligand,1 µM,100
COc1cnc(Nc2cccc(S(N)(=O)=O)c2)nc1N1CCN(c2ccccc2)C(=O)C1,binding,competition with immobilised ligand,1 µM,100
Cn1nc(C(F)(F)F)cc1-c1cnc(N2CCc3cc(S(=O)(=O)Nc4c(F)cc(Cl)cc4F)cc(N4CCCC4=O)c32)nc1,cell-free assay,competition with immobilised ligand,1 µM,100
O=C(NCCCN1CCOCC1)c1ccc(Nc2nccc(-c3cc4ccccc4s3)n2)cc1,binding,competition with immobilised ligand,1 µM,100
CO[C@@H](C)c1c(Nc2ccc([C@@H](N(C)C(=O)C3CCS(=O)(=O)CC3)C(F)(F)F)cc2)cnc2cc(Cl)nn12,cell-free assay,competition with immobilised ligand,1 µM,56
N[C@@H]1CCN(c2nccc(-c3cnn4ncccc34)n2)C1,binding,,1 µM,97
C=CC(=O)N1CCC(C(=O)NCC(=O)N2CCN(c3nc(-c4cnc(N)nc4C(F)F)nc(N4CCOCC4)n3)CC2)CC1,binding,competition with immobilised ligand,1 µM,100
COc1cnc(Nc2cccc(S(N)(=O)=O)c2)nc1N1CCN(c2ccccc2)CC1,binding,competition with immobilised ligand,1 µM,80
CN(c1nccc(-c2cnn3ncccc23)n1)C1CC1,binding,,1 µM,100
O=C(NCCCN1CCOCC1)c1ccc(Nc2ncc(Cl)c(-c3ccc(Cl)s3)n2)cc1,binding,competition with immobilised ligand,1 µM,100
COc1ncc2cc3ccccc3nc2c1C#N,cell-free assay,competition with immobilised ligand,5 µM,87
O=C(c1ccc(Nc2ncc(Cl)c(-c3cc4ccccc4s3)n2)cc1)N1CCC(N2CCCC2)CC1,binding,competition with immobilised ligand,1 µM,100
Nc1ncc2c(n1)-c1c([nH]c3ccc(C#CC4CC4)cc13)CCCC2,binding,competition with immobilised ligand,1 µM,100
